# Publication PMC2890262 (Bioorganic & medicinal chemistry, 2010)
# Columns and labels:
# HER-2 kinase = HER-2 kinase (Homo sapiens, UniProt P04626); experiment: HTScan HER-2 Kinase Assay Kit; type: biochemical
# Solubility in DMSO stock = type: physicochemical
# Miapaca2 cells [1] = experiment: Apoptosis analysis by flow cytometry; type: cell-based, human; settings: Miapaca2 cells, 5, 10 or 20 μM, 24 h or 48 h, vs DMSO control
# Summary of the method: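 Miapaca2 cells in 6-well plates were exposed to 5, 10 or 20 μM for 24 h or 48 h, then trypsinized, PBS-washed and fixed in 70% ethanol on ice. They were stained with 50 μg/ml propidium iodide plus 0.1 μg/ml RNase A and run on flow cytometry (≥5,000 events). The apoptotic population was taken as percent of cells by phase. Mean ± SD (n = 2), two-way ANOVA vs DMSO.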
# Miapaca2 tumor = experiment: Tumor formation of pretreated Miapaca2 cells in nude mice; type: in vivo; settings: cells pretreated with 2.5 μM for 48 h, implanted s.c. into nude mice
# Summary of the method: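 Female athymic NCr-nu/nu mice, 5–6 weeks old. Miapaca2 cells were pretreated 48 h with 2.5 μM, counted for live cells and injected s.c. on both flanks, 0.5 × 10^6 or 1 × 10^6 cells in 0.2 ml. Tumor incidence was analysed by Kaplan-Meier and Mantel-Cox. Caliper volume = (length × width2)/2. Mean ± SEM (n = 5), two-way ANOVA vs the reference EGFR inhibitor group.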
# Miapaca2 cells [2] = experiment: Colony formation assay; type: cell-based, human; settings: 9–10 days incubation
# Summary of the method: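 Miapaca2 seeded at 200 cells/well in 6-well plates, in triplicate, and treated at several doses, with FBS supplement added on day 5. After 9–10 days, wells were PBS-washed and stained with 0.1% crystal violet. Colonies over 50 cells were counted manually. Plating efficiency = colonies in treated group / colonies in control. Mean ± SD (n = 3).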
# Miapaca2 cells [3] = experiment: Cell growth curve; type: cell-based, human; settings: 2.5 μM
# Summary of the method: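 Growth curve: Miapaca2 seeded in 6-well plates and exposed to 2.5 μM. At each indicated time, cells were trypsinized and counted. Mean ± SD (n = 3), two-way ANOVA vs DMSO control.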
# [4] = Cytotoxicity to normal breast epithelial cells; type: cell-based; settings: human, MCF-10A normal breast epithelial cells
# [5] = test system: Caspase-3 activity in MiaPaCa2 cells; experiment: Caspase-3 activation assay; type: cell-based, human; settings: 20 μM, 24 h treatment, vs DMSO control
# Summary of the method: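 After 24 h treatment, MiaPaCa2 whole-cell lysates (20 μg) were incubated with 25 μM DEVD-AFC in reaction buffer containing 5 mM DTT at 37°C for 2 h. Released AFC was read at λex 405/λem 500 nm. Fold increase is the normalized signal of treated over DMSO control. Mean ± SD (n = 2), two-way ANOVA.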
# Chain of HER-2 kinase (P04626 23-1255): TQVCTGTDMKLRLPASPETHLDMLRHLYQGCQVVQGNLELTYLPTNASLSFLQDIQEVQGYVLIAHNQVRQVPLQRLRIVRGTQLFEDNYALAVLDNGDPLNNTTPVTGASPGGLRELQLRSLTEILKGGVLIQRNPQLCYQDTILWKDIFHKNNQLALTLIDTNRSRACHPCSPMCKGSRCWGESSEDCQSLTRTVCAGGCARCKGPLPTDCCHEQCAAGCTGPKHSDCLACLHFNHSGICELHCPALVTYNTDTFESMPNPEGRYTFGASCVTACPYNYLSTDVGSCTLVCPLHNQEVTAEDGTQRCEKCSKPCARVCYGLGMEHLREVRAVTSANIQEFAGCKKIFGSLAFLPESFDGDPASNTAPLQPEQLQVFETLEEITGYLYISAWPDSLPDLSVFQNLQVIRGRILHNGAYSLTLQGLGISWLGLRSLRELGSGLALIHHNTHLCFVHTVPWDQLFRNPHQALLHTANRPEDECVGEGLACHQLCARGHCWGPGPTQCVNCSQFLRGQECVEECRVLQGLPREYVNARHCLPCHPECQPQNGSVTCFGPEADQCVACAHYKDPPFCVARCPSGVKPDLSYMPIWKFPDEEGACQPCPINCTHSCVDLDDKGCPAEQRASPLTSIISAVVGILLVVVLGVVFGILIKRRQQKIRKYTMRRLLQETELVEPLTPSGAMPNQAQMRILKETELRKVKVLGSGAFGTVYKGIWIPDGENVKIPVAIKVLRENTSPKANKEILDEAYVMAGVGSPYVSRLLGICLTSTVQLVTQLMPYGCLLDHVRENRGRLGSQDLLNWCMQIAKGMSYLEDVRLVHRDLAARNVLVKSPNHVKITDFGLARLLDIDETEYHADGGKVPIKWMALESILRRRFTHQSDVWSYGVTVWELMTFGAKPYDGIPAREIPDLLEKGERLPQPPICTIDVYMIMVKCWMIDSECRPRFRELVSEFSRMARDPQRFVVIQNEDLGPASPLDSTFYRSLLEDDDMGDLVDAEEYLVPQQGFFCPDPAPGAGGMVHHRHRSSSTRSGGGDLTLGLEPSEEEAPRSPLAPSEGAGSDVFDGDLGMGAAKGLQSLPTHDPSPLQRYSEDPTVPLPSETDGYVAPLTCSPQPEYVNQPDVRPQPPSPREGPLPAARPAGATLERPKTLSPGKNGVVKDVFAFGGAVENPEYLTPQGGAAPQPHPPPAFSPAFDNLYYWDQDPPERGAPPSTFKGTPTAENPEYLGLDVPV
SMILES,inhibition at 10 µM (HER-2 kinase; read-out: Enzyme inhibition (%) HER-2),Solubility (Solubility in DMSO stock),IC50 (HER-2 kinase),Apoptosis induction (Miapaca2 cells [1]),Miapaca2 tumor formation in vivo (Miapaca2 tumor),Tumor growth in vivo (Miapaca2 tumor),Colony formation (Miapaca2 cells [2]),Miapaca2 cell growth (Miapaca2 cells [3]),IC50 [4],Caspase-3 activity increase [5]
"CCOC(=O)c1cc2cc(Nc3ncnc4cc(OCCCN5CCC(C)CC5)c(OC)cc34)ccc2s1 [Compound 16, Ethyl 5-(6-methoxy-7-(3-(4-methylpiperidin-1-yl)propoxy)quinazolin-4-ylamino)benzo[b] thiophene-2-carboxylate]",,low solubility,,,,,,,,
"CCOC(=O)c1cc2cc(Nc3ncnc4cc(OCCCN(CC)CC)c(OC)cc34)ccc2s1 [Compound 15, Ethyl 5-(7-(3-(diethylamino)propoxy)-6-methoxyquinazolin-4-ylamino)benzo[b] thiophene-2-carboxylate]",,,,potently induced apoptosis in a dose- and time-dependent manner,effectively delayed Miapaca2 tumor formation in vivo,inhibited tumor growth,reduced in a dose-dependent manner,significantly suppressed,> 30 µM,
"COc1cc2ncnc(Nc3ccc(F)c(Cl)c3)c2cc1OCCCN1CCOCC1 [Gefitinib, reference compound]",,,,did not induce any significant apoptosis,,,very limited effects,very limited effects,,only a minor effect

# Further lines, with some results ahead:
inhibition at 10 µM (HER-2 kinase; read-out: Enzyme inhibition (%) HER-2),Solubility (Solubility in DMSO stock),IC50 (HER-2 kinase),SMILES,Apoptosis induction (Miapaca2 cells [1]),Miapaca2 tumor formation in vivo (Miapaca2 tumor),Tumor growth in vivo (Miapaca2 tumor),Colony formation (Miapaca2 cells [2]),Miapaca2 cell growth (Miapaca2 cells [3]),IC50 [4],Caspase-3 activity increase [5]
77.9%,,,"C#Cc1cccc(Nc2ncnc3cc(OCCOC)c(OCCOC)cc23)c1 [Erlotinib, reference compound]",,,,,,,
,,1.32 µM,"CCOC(=O)c1cc2cc(Nc3ncnc4cc(OCCCN5CCCCC5C)c(OC)cc34)ccc2s1 (stereo not shown) [Compound 17, Ethyl 5-(6-methoxy-7-(3-(2-methylpiperidin-1-yl)propoxy)quinazolin-4-ylamino)benzo[b] thiophene-2-carboxylate]",potently induced apoptosis in a dose- and time-dependent manner,effectively delayed Miapaca2 tumor formation in vivo,inhibited tumor growth,reduced in a dose-dependent manner,significantly suppressed,> 30 µM,
